The text below walks through data of ChEMBL document CHEMBL1144885 (J Med Chem, 2003).

The target in test [1] is T1, Histamine H3 receptor (Homo sapiens, UniProt Q9Y5N1). Briefly: Inhibitory activity determined by the inhibition of cAMP- stimulated beta-galactosidase transcription in SK-N-MC cells expressing the human Histamine H3 receptor. In kind it is cell-based.
The target of test [2] is T2, Histamine H4 receptor (Homo sapiens, UniProt Q9H3N8). Briefly: Inhibitory activity determined by the inhibition of cAMP- stimulated beta-galactosidase transcription in SK-N-MC cells expressing the human Histamine H4 receptor. In kind it is cell-based. The essentials:
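SK-N-MC cells stably carrying human H4 receptor and a CRE-driven β-galactosidase reporter gene, grown overnight, then exposed 6 h at 37 °C to 1 μM forskolin plus ligand. Mean ± SEM, at least three independent experiments.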

The target in test [3] is T2, Histamine H4 receptor. Nature of the test: Inhibitory activity measured by [3H]histamine binding to membranes of SK-N-MC cells expressing the human Histamine H4 receptor.
Test [4] addresses T1, Histamine H3 receptor. Briefly: Inhibitory activity measured by [3H]- N alpha- methyl-histamine binding to membranes of SK-N-MC cells expressing the human Histamine H3 receptor. The format is cell membranes.
Test [5] addresses T2, Histamine H4 receptor. Briefly: Intrinsic activity for Histamine H4 receptor. The essentials: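 SK-N-MC cells stably carrying human H4 receptor and a CRE-driven β-galactosidase reporter gene, grown overnight, then exposed 6 h at 37 °C to 1 μM forskolin plus ligand. Medium removed; cells held overnight at 4 °C in pH 8 phosphate buffer containing Triton and 4 mM ONPG; absorbance read at 405 nm. Mean ± SEM, at least three independent experiments.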

Molecules are shown by their SMILES.

T1 sequence (Q9Y5N1 whole entry): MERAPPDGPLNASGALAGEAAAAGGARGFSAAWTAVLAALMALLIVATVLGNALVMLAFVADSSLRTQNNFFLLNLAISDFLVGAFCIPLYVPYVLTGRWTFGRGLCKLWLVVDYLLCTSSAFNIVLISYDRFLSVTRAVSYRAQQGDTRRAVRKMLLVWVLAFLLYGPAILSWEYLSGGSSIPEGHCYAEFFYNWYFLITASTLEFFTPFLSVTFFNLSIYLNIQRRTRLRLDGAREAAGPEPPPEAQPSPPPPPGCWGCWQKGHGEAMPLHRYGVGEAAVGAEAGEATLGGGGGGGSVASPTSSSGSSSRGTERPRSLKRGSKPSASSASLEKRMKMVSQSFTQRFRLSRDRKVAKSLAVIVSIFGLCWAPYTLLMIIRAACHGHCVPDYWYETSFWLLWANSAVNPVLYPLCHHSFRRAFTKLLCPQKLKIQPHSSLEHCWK
T2 sequence (Q9H3N8 whole entry): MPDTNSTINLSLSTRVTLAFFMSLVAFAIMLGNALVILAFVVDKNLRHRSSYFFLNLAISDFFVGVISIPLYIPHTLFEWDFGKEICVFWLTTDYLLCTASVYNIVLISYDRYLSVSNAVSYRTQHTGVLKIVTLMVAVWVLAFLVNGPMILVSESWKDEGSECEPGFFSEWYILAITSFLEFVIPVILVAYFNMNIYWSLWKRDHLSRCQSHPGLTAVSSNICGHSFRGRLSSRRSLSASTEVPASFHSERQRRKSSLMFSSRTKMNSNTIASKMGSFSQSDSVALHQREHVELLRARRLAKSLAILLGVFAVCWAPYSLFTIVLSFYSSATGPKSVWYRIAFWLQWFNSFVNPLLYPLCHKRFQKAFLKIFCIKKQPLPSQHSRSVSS

In the case of `c1nc(CCC2CCCCN2)c[nH]1` (centres undefined), the values for the EC50 at Histamine H3 receptor [1] and on Histamine H4 receptor [2] were over 10000 nM and over 10 µM, respectively. Also, at Histamine H4 receptor [3], the Ki is 4470 nM.

As to `C=C(c1c[nH]cn1)C1CCNCC1`, the figures for the Ki at Histamine H3 receptor [4] and at Histamine H4 receptor [3] were 3.98 nM and 2820 nM, respectively. The values for the 50% effective concentration (EC50) at Histamine H3 receptor [1] and at Histamine H4 receptor [2] were 2.34 nM and over 10 µM, respectively.

`C[C@@H](N)Cc1c[nH]cn1` gave a 50% effective concentration (EC50) on Histamine H4 receptor [2] of 1.12 µM. The Intrinsic activity on Histamine H4 receptor [5] came to 1.04.

On to `N[C@@H]1C[C@H]1c1cnc[nH]1` [VUF-5296], for which the inhibitory constant (Ki) on Histamine H3 receptor [4] is 67.6 nM; on Histamine H4 receptor [3] it was 3800 nM. Further, the half-maximal effective concentration (EC50) is 57.5 nM on Histamine H3 receptor [1] and over 10 µM on Histamine H4 receptor [2].

Regarding `C1=C(c2c[nH]cn2)CCNC1`, the inhibition constant (Ki) at Histamine H3 receptor [4] was 4270 nM; on Histamine H4 receptor [3], 263000 nM. Moreover, the EC50 at Histamine H3 receptor [1] is 1510 nM; at Histamine H4 receptor [2], over 10 µM.

On Histamine H3 receptor [4], `NCCCc1c[nH]cn1` [HOMOHISTAMINE] showed a Ki of 49 nM. The concentration for a half-maximal effect (EC50) at Histamine H3 receptor [1] was 42.7 nM; on Histamine H4 receptor [2] it was 0.214 µM. On Histamine H4 receptor [5], this compound registered an Intrinsic activity of 0.82.

As to `c1nc(CCC2CCNCC2)c[nH]1`, the results for the Ki at Histamine H3 receptor [4] and at Histamine H4 receptor [3] were 20 nM and 372 nM, respectively. The values for the EC50 on Histamine H3 receptor [1] and at Histamine H4 receptor [2] were 13.2 nM and over 10 µM, respectively.

On to `NCCCCc1c[nH]cn1` [IMBUTAMINE], for which the affinity at Histamine H3 receptor [4], expressed as Ki, was 4.07 nM. The EC50 on Histamine H3 receptor [1] was 7.41 nM; on Histamine H4 receptor [2] it was 0.0891 µM. The compound also came in with an Intrinsic activity at Histamine H4 receptor [5] of 0.96.

As for `c1nc(CC2CCNC2)c[nH]1` (centres undefined), the inhibitory constant (Ki) at Histamine H3 receptor [4] was 3.63 nM; at Histamine H4 receptor [3], 51.3 nM. The EC50 is 1.32 nM at Histamine H3 receptor [1] and 0.741 µM on Histamine H4 receptor [2]. On Histamine H4 receptor [5], this compound had an Intrinsic activity of 0.83.

Compound `c1nc(CC2CCNCC2)c[nH]1` [IMMEPIP] had a Ki at Histamine H3 receptor [4] of 0.479 nM. In addition, the EC50 was 0.132 nM on Histamine H3 receptor [1] and 0.0562 µM on Histamine H4 receptor [2]. The Intrinsic activity on Histamine H4 receptor [5] was found to be 0.73.

As for `NCCCCCc1c[nH]cn1` [IMPENTAMINE], the half-maximal effective concentration (EC50) on Histamine H3 receptor [1] was 2.34 nM; at Histamine H4 receptor [2], over 10 µM. The compound also showed a Ki at Histamine H4 receptor [3] of 372 nM.

For the compound `c1nc(C2CCNCC2)c[nH]1`, the inhibition constant Ki was 871 nM at Histamine H3 receptor [4] and 2190 nM at Histamine H4 receptor [3]. Also, the half-maximal effective concentration (EC50) was 1820 nM at Histamine H3 receptor [1] and over 10 µM on Histamine H4 receptor [2].

Turning to `c1nc(C[C@H]2CCNC2)c[nH]1`, the values for the inhibitory constant (Ki) at Histamine H3 receptor [4] and at Histamine H4 receptor [3] were 5.25 nM and 37.2 nM, respectively. In addition, the concentration giving a half-maximal response (EC50) on Histamine H3 receptor [1] is 2.09 nM; at Histamine H4 receptor [2] it was 0.417 µM. The compound further registered an Intrinsic activity at Histamine H4 receptor [5] of 0.85.

As to `c1ncc(CCCC2CCNCC2)[nH]1`, the inhibition constant Ki is 4.47 nM at Histamine H3 receptor [4] and 617 nM at Histamine H4 receptor [3]. Moreover, the values for the concentration for a half-maximal effect (EC50) on Histamine H3 receptor [1] and at Histamine H4 receptor [2] were 8.32 nM and over 10 µM, respectively.

As to `c1nc(CC2CCCNC2)c[nH]1` (centres undefined), the Ki on Histamine H3 receptor [4] is 67.6 nM; on Histamine H4 receptor [3], 617 nM. Besides, the concentration for a half-maximal effect (EC50) on Histamine H3 receptor [1] is 49 nM; at Histamine H4 receptor [2] it was 3.98 µM. This compound had an Intrinsic activity on Histamine H4 receptor [5] of 0.64.

Take `O=C(c1c[nH]cn1)C1CCNCC1`: the concentration for a half-maximal effect (EC50) on Histamine H3 receptor [1] was 2750 nM; at Histamine H4 receptor [2] it was over 10 µM. Moreover, the Ki at Histamine H4 receptor [3] was 479000 nM.

In the case of `C(=C1CCNCC1)c1c[nH]cn1`, the Ki was 5.89 nM on Histamine H3 receptor [4] and 1740 nM on Histamine H4 receptor [3]. Besides, the half-maximal effective concentration (EC50) at Histamine H3 receptor [1] was 3.16 nM; on Histamine H4 receptor [2] it was over 10 µM.

With `c1nc(CCC2CCCNC2)c[nH]1` (centres undefined), the Ki at Histamine H3 receptor [4] is 182 nM; at Histamine H4 receptor [3], 324 nM. Besides, the EC50 is 513 nM on Histamine H3 receptor [1] and 2.04 µM at Histamine H4 receptor [2]. Also, at Histamine H4 receptor [5], the Intrinsic activity is 0.48.

Turning to `c1nc(C[C@@H]2CCNC2)c[nH]1`, the Ki on Histamine H3 receptor [4] is 1.41 nM; at Histamine H4 receptor [3], 141 nM. Moreover, the EC50 on Histamine H3 receptor [1] is 0.389 nM; on Histamine H4 receptor [2], 1.02 µM. The compound also had an Intrinsic activity at Histamine H4 receptor [5] of 0.8.

Take `N[C@H]1C[C@@H]1c1c[nH]cn1` [VUF-5297]: the Ki was 9.33 nM at Histamine H3 receptor [4] and 1100 nM on Histamine H4 receptor [3]. Further, the concentration giving a half-maximal response (EC50) at Histamine H3 receptor [1] is 5.89 nM; on Histamine H4 receptor [2] it was 7.08 µM. For the same compound, the Intrinsic activity at Histamine H4 receptor [5] is 0.61.

As for `NCC1CC1c1c[nH]cn1` (centres undefined), the inhibitory constant (Ki) on Histamine H3 receptor [4] is 35.5 nM; on Histamine H4 receptor [3], 112 nM. Moreover, the concentration for a half-maximal effect (EC50) was 19.5 nM at Histamine H3 receptor [1] and 1.1 µM at Histamine H4 receptor [2]. The Intrinsic activity on Histamine H4 receptor [5] came out at 0.56.

Regarding `NCCCCCCc1cnc[nH]1`, the Ki was 10 nM on Histamine H3 receptor [4] and 759 nM on Histamine H4 receptor [3]. Further, the EC50 was 33.1 nM on Histamine H3 receptor [1] and over 10 µM on Histamine H4 receptor [2].

In the case of `c1nc(CCCC2CCCNC2)c[nH]1` (centres undefined), on Histamine H4 receptor [2], the EC50 is over 10 µM. On Histamine H4 receptor [3], this compound showed a Ki of 389 nM.

Consider `c1nc(CC2CCCCN2)c[nH]1` (centres undefined), for which the EC50 at Histamine H3 receptor [1] was 794 nM; on Histamine H4 receptor [2] it was over 10 µM. The compound further had a Ki at Histamine H4 receptor [3] of 8910 nM.

As for `c1nc(CCCC2CCCCN2)c[nH]1` (centres undefined), the values for the inhibition constant Ki at Histamine H3 receptor [4] and at Histamine H4 receptor [3] were 93.3 nM and 575 nM, respectively. Also, the concentration for a half-maximal effect (EC50) at Histamine H3 receptor [1] is 324 nM; at Histamine H4 receptor [2], over 10 µM.

What is called EC50 is the concentration needed to bring the measured effect to its halfway point. A high value points to a less potent agent. Usually Ki stands for a measure of affinity in units of concentration, obtained from inhibition or displacement. Read a high Ki as lower affinity.
